The values that follow come from ChEMBL document CHEMBL3784963, “Synthesis, cytotoxic activity evaluation and HQSAR study of novel isosteviol derivatives as potential anticancer agents” (Eur J Med Chem, 2016).

What all share (assay type): functional, cell-based
A short description of experiment [1]: Cytotoxicity against human HCT116 cells assessed as growth inhibition after 72 hrs by MTT assay. To be noted: HCT-116, 72 h. In outline:
(§1)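 MTT cytotoxicity assay on three human cancer cell lines: HCT-116 (colon carcinoma), HGC-27 (gastric carcinoma) and JEKO-1 (mantle cell lymphoma).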

Experiment [2] can be described thus: Cytotoxicity against human HGC27 cells assessed as growth inhibition after 72 hrs by MTT assay. The following applies: HGC-27, 72 h. In outline:
as §1

Experiment [3] in a line: Cytotoxicity against human JeKo1 cells assessed as growth inhibition after 72 hrs by MTT assay. To be noted: JeKo-1, 72 h. The gist of the method: as §1
In general terms: Tetrazolium dyes change colour on reduction, which living cells bring about.

In the case of `CCOC(=O)[C@]1(C)CCC[C@@]2(C)[C@@H]3CC[C@@]4(C)C[C@]3(CC[C@@H]21)[C@H](CO)[C@H]4NC(=S)Nc1ccc(F)cc1`, the concentration for half-maximal inhibition (IC50) – broadly, the point on the concentration scale where inhibition reaches its midpoint – in experiment [1] turned out to be 4.76 µM; in experiment [2], 4.92 µM; in experiment [3], 23.7 µM.
The like results for `C=C[C@]12CC[C@H]3[C@@](C)(CCC[C@@]3(C)C(=O)OCC)[C@@H]1CC[C@](C)(CN=C=S)C2` were, in that order, 4.14 µM, 11.5 µM and 5.43 µM.
For the molecule `C=C[C@]12CC[C@H]3[C@@](C)(CCC[C@@]3(C)C(=O)OCC)[C@@H]1CC[C@](C)(CNC(=S)Nc1ccccc1)C2`, the IC50 in experiment [1] came out at 3.47 µM; in experiment [2], 6.69 µM; in experiment [3], 2.77 µM.
In the same order, the values of `CCOC(=O)[C@]1(C)CCC[C@@]2(C)[C@@H]3CC[C@@]4(C)C[C@]3(CC[C@@H]21)[C@H](CO)[C@H]4NC(=S)Nc1cccc(C)c1` are 4.63 µM, 4.36 µM and 20.8 µM.
In the same order, the values of `CCOC(=O)[C@]1(C)CCC[C@@]2(C)[C@@H]3CC[C@@]4(C)C[C@]3(CC[C@@H]21)[C@H](CO)[C@H]4NC(=S)Nc1ccccc1[N+](=O)[O-]` are 11.7 µM, 22.8 µM and 26.9 µM.
In the same order, the values of `CCOC(=O)[C@]1(C)CCC[C@@]2(C)[C@@H]3CC[C@@]4(C)C[C@]3(CC[C@@H]21)[C@H](CO)[C@H]4NC(=S)Nc1cccc(Br)c1` are 4.17 µM, 9.15 µM and 27.3 µM.
As to `CCOC(=O)[C@]1(C)CCC[C@@]2(C)[C@@H]3CC[C@@]4(C)C[C@]3(CC[C@@H]21)[C@H](CO)[C@@H]4N`, the IC50 in experiment [1] was 4.9 µM; in experiment [2], 7.25 µM; in experiment [3], 2.47 µM.
Take `CCOC(=O)[C@]1(C)CCC[C@@]2(C)[C@@H]3CC[C@@]4(C)C[C@]3(CC[C@@H]21)[C@H](CO)[C@H]4NC(C)=O`: the IC50 in experiment [1] came out at 15.2 µM; in experiment [2] it was 18 µM; in experiment [3] it was 62 µM.
Consider `CCOC(=O)[C@]1(C)CCC[C@@]2(C)[C@@H]3CC[C@@]4(C)C[C@]3(CC[C@@H]21)C[C@H]4N=C=S`, for which the IC50 in experiment [1] was 6.96 µM; in experiment [2], 11.6 µM; in experiment [3], 38.3 µM.
`CCOC(=O)[C@]1(C)CCC[C@@]2(C)[C@@H]3CC[C@@]4(C)C[C@]3(CC[C@@H]21)[C@H](CO)[C@H]4NC(=S)Nc1ccc(OC)cc1`: the results for the IC50 in experiment [1], in experiment [2] and in experiment [3] were 4.57 µM, 7.72 µM and 40.3 µM, respectively.
Consider `CCOC(=O)[C@]1(C)CCC[C@@]2(C)[C@@H]3CC[C@@]4(C)C[C@]3(CC[C@@H]21)[C@H](CO)[C@H]4NC(=S)Nc1cccc(Cl)c1`, for which the half-maximal inhibitory concentration (IC50) was 2.75 µM in experiment [1], 5.46 µM in experiment [2] and 20.5 µM in experiment [3].
`CCOC(=O)[C@]1(C)CCC[C@@]2(C)[C@@H]3CC[C@@]4(C)C[C@]3(CC[C@@H]21)C[C@H]4NC(=S)Nc1ccccc1`: the IC50 in experiment [1] turned out to be 8.66 µM; in experiment [2] it was 13.8 µM; in experiment [3], 21.5 µM.
In the same order, the values of `CCOC(=O)[C@]1(C)CCC[C@@]2(C)[C@@H]3CC[C@@]4(C)C[C@]3(CC[C@@H]21)[C@H](CO)[C@H]4NC(=S)Nc1ccc(C)cc1` are 5.62 µM, 5.53 µM and 30.2 µM.
In the case of `CCOC(=O)[C@]1(C)CCC[C@@]2(C)[C@@H]3CC[C@@]4(C)C[C@]3(CC[C@@H]21)C[C@H]4NC(=S)NC1CCCCC1`, the IC50 in experiment [1] was 82.6 µM; in experiment [2], 92.2 µM; in experiment [3], 94.8 µM.
On to `CCOC(=O)[C@]1(C)CCC[C@@]2(C)[C@@H]3CC[C@@]4(C)C[C@]3(CC[C@@H]21)[C@H](CO)[C@H]4NC(=S)Nc1ccccc1`, for which the IC50 in experiment [1] worked out at 5.79 µM; in experiment [2], 5.16 µM; in experiment [3], 27.3 µM.
As for `CCOC(=O)[C@]1(C)CCC[C@@]2(C)[C@@H]3CC[C@@]4(C)C[C@]3(CC[C@@H]21)[C@H](CO)[C@H]4NC(=S)Nc1ccccc1C`, the values for the IC50 in experiment [1], in experiment [2] and in experiment [3] were 4.78 µM, 5.04 µM and 24.7 µM, respectively.
In the case of `CCOC(=O)[C@]1(C)CCC[C@@]2(C)[C@@H]3CC[C@@]4(C)C[C@]3(CC[C@@H]21)C[C@H]4NC(=S)NNC(=O)c1ccccc1`, the results for the IC50 in experiment [1], in experiment [2] and in experiment [3] were 15.1 µM, 26.2 µM and 56.8 µM, respectively.
In the same order, the values of `CCOC(=O)[C@]1(C)CCC[C@@]2(C)[C@@H]3CC[C@@]4(C)C[C@]3(CC[C@@H]21)[C@H](CO)[C@H]4NC(=S)Nc1ccc([N+](=O)[O-])cc1` are 1.45 µM, 2.35 µM and 3.54 µM.
The like results for `CCOC(=O)[C@]1(C)CCC[C@@]2(C)[C@@H]3CC[C@@]4(C)C[C@]3(CC[C@@H]21)[C@H](CO)[C@H]4N` were, in that order, 4.89 µM, 5.83 µM and 3.54 µM.
In the same order, the values of `CCOC(=O)[C@]1(C)CCC[C@@]2(C)[C@@H]3CC[C@@]4(C)C[C@]3(CC[C@@H]21)[C@H](CO)[C@H]4NC(=S)Nc1cccc([N+](=O)[O-])c1` are 1.88 µM, 2.38 µM and 5.26 µM.
With `CCOC(=O)[C@]1(C)CCC[C@@]2(C)[C@@H]3CC[C@@]4(C)C[C@]3(CC[C@@H]21)[C@H](CO)[C@H]4NC(=S)Nc1ccccc1Br`, the figures for the IC50 in experiment [1], in experiment [2] and in experiment [3] were 20.9 µM, 15.6 µM and 14 µM, respectively.
The like results for `CCOC(=O)[C@]1(C)CCC[C@@]2(C)[C@@H]3CC[C@@]4(C)C[C@]3(CC[C@@H]21)[C@H](CO)[C@H]4NC(=S)Nc1cccc(F)c1` were, in that order, 4.91 µM, 4.98 µM and 28.9 µM.
For the molecule `CCOC(=O)[C@]1(C)CCC[C@@]2(C)[C@@H]3CC[C@@]4(C)C[C@]3(CC[C@@H]21)[C@H](CO)[C@H]4NC(=S)Nc1cccc(OC)c1`, the 50% inhibitory concentration (IC50) in experiment [1] was 3.84 µM; in experiment [2], 7.21 µM; in experiment [3] it was 31.9 µM.
`CCOC(=O)[C@]1(C)CCC[C@@]2(C)[C@@H]3CC[C@@]4(C)C[C@]3(CC[C@@H]21)C[C@H]4N`: the half-maximal inhibitory concentration (IC50) in experiment [1] came to 5.08 µM; in experiment [2] it was 2.6 µM; in experiment [3], 2.2 µM.
As to `CCOC(=O)[C@]1(C)CCC[C@@]2(C)[C@@H]3CC[C@@]4(C)C[C@]3(CC[C@@H]21)[C@H](CO)[C@H]4NC(=S)Nc1ccc(Br)cc1`, the IC50 was found to be 2.21 µM in experiment [1], 2.98 µM in experiment [2] and 6.73 µM in experiment [3].
In the case of `CCOC(=O)[C@]1(C)CCC[C@@]2(C)[C@@H]3CC[C@@]4(C)C[C@]3(CC[C@@H]21)[C@H](CO)[C@H]4NC(=S)Nc1ccccc1Cl`, the IC50 in experiment [1] came to 7.23 µM; in experiment [2] it was 8.98 µM; in experiment [3], 40.7 µM.
The like results for `CCOC(=O)[C@]1(C)CCC[C@@]2(C)[C@@H]3CC[C@@]4(C)C[C@]3(CC[C@@H]21)[C@H](COC(C)=O)[C@H]4NC(C)=O` were, in that order, 20.1 µM, 20.5 µM and 60.6 µM.
`CCOC(=O)[C@]1(C)CCC[C@@]2(C)[C@@H]3CC[C@@]4(C)C[C@]3(CC[C@@H]21)[C@H](CO)[C@H]4NC(=S)Nc1ccccc1F`: the IC50 in experiment [1] amounted to 4.85 µM; in experiment [2], 7.38 µM; in experiment [3] it was 35.7 µM.
In the same order, the values of `CCOC(=O)[C@]1(C)CCC[C@@]2(C)[C@@H]3CC[C@@]4(C)C[C@]3(CC[C@@H]21)[C@H](CO)[C@H]4NC(=S)Nc1c(C)cccc1C` are 4.54 µM, 8.9 µM and 21.1 µM.
In the same order, the values of `CCOC(=O)[C@]1(C)CCC[C@@]2(C)[C@@H]3CC[C@@]4(C)C[C@]3(CC[C@@H]21)[C@H](CO)[C@H]4NC(=S)Nc1ccccc1OC` are 5.4 µM, 9.02 µM and 28.3 µM.
In the same order, the values of `CCOC(=O)[C@]1(C)CCC[C@@]2(C)[C@@H]3CC[C@@]4(C)C[C@]3(CC[C@@H]21)[C@H](CO)[C@H]4NC(=S)Nc1ccc(Cl)cc1` are 4.41 µM, 3.33 µM and 5.76 µM.
Take `CCOC(=O)[C@]1(C)CCC[C@@]2(C)[C@@H]3CC[C@@]4(C)C[C@]3(CC[C@@H]21)[C@H](CO)[C@H]4NC(=S)Nc1ccc(Cl)cc1Cl`: the IC50 was 4.02 µM in experiment [1], 4.78 µM in experiment [2] and 27.3 µM in experiment [3].
With `CCOC(=O)[C@]1(C)CCC[C@@]2(C)[C@@H]3CC[C@@]4(C)C[C@]3(CC[C@@H]21)[C@H](CO)[C@H]4N=C=S`, the results for the 50% inhibitory concentration (IC50) in experiment [1], in experiment [2] and in experiment [3] were 4.45 µM, 7.7 µM and 30.1 µM, respectively.
Consider `CCOC(=O)[C@]1(C)CCC[C@@]2(C)[C@@H]3CC[C@@]4(C)C[C@]3(CC[C@@H]21)C[C@H]4NC(=S)N[C@@H](C)c1ccccc1`, for which the results for the half-inhibitory concentration (IC50) in experiment [1], in experiment [2] and in experiment [3] were 6.63 µM, 18.2 µM and 15.2 µM, respectively.
In the same order, the values of `C=C[C@]12CC[C@H]3[C@@](C)(CCC[C@@]3(C)C(=O)OCC)[C@@H]1CC[C@](C)(CN)C2` are 2.46 µM, 3.02 µM and 2.16 µM.
As to `C[C@@]12CC[C@@H]3[C@@](CC[C@H]4[C@@]3(C)CCC[C@@]4(C)C(=O)O)(CC1=O)C2` [ISOSTEVIOL], the half-inhibitory concentration (IC50) in experiment [1], in experiment [2] and in experiment [3] was greater than 100 µM throughout.
